Reference: ChEMBL document CHEMBL1129450, “Synthesis, molecular modeling, and K+ channel-blocking activity of dequalinium analogues having semirigid linkers” (J Med Chem, 1996)
pIC50: −log10 of the molar value.

Columns and labels:
Rattus norvegicus [1] = species: Rattus norvegicus; experiment: Inhibition of after-hyperpolarization (AHP) in cultured rat sympathetic neurons; assay type: functional; details: Sympathetic neuron
Method in brief: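 Compounds from 2 mM MeOH stocks, each tested at two to four concentrations on at least three cells. AHP inhibition was obtained by digitally subtracting blocker records from controls, with the peak difference given as % of control AHP at the same time point.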

Rattus norvegicus [2] = species: Rattus norvegicus; experiment: Equi-effective molar ratio expressed as the ratio of tested compound concentration to that of dequalinium that cause 50% inhibition of the AHP in rat sympathetic neurons; assay type: functional, Sympathetic neuron

| SMILES | pIC50 (Rattus norvegicus [1]) | Ratio (Rattus norvegicus [2]) |
| --- | --- | --- |
| Nc1cc[n+](Cc2ccc(CCCc3ccc(C[n+]4ccc(N)c5ccccc54)cc3)cc2)c2ccccc12 | 6.70 | 0.31 |
| Nc1cc[n+](Cc2ccc3cc(C[n+]4ccc(N)c5ccccc54)ccc3c2)c2ccccc12 | 6.31 | 0.83 |
| Nc1cc[n+](Cc2ccc(/C=C\c3ccc(C[n+]4ccc(N)c5ccccc54)cc3)cc2)c2ccccc12 | 6.72 | 0.24 |
| Cc1cc(N)c2ccccc2[n+]1CCCCCCCCCC[n+]1c(C)cc(N)c2ccccc21.[Cl-].[Cl-] [DEQUALINIUM CHLORIDE] | 6.19 | 1 |
| Nc1cc[n+](Cc2ccc(CCc3ccc(C[n+]4ccc(N)c5ccccc54)cc3)cc2)c2ccccc12 | 6.39 | 0.71 |
| Nc1cc[n+](Cc2ccc(-c3ccc(C[n+]4ccc(N)c5ccccc54)cc3)cc2)c2ccccc12 | 6.42 | 0.4 |
| Nc1cc[n+](Cc2ccc3ccc4ccc(C[n+]5ccc(N)c6ccccc65)cc4c3c2)c2ccccc12 | 6.70 | 0.33 |

More lines, main results first:

| pIC50 (Rattus norvegicus [1]) | SMILES | Ratio (Rattus norvegicus [2]) |
| --- | --- | --- |
| 6.35 | Nc1cc[n+](Cc2ccc(Cc3ccc(C[n+]4ccc(N)c5ccccc54)cc3)cc2)c2ccccc12 | 0.39 |
| 5.55 | Nc1cc[n+](Cc2ccc(C[n+]3ccc(N)c4ccccc43)cc2)c2ccccc12 | 3.7 |
| 6.00 | Nc1cc[n+](Cc2ccc(C#Cc3ccc(C[n+]4ccc(N)c5ccccc54)cc3)cc2)c2ccccc12 | 1.41 |
| 6.44 | Nc1cc[n+](Cc2ccc(-c3cccc(-c4ccc(C[n+]5ccc(N)c6ccccc65)cc4)n3)cc2)c2ccccc12 | 0.59 |
| 6.51 | Nc1cc[n+](Cc2ccc3c(c2)Cc2cc(C[n+]4ccc(N)c5ccccc54)ccc2-3)c2ccccc12 | 0.33 |
| 6.03 | Nc1cc[n+](Cc2ccc(/C=C/c3ccc(C[n+]4ccc(N)c5ccccc54)cc3)cc2)c2ccccc12 | 1.46 |
| 5.72 | Nc1cc[n+](Cc2ccc(-c3ccc(-c4ccc(C[n+]5ccc(N)c6ccccc65)cc4)cc3)cc2)c2ccccc12 | 2.3 |
| 6.43 | Nc1cc[n+](Cc2ccc(CCCCc3ccc(C[n+]4ccc(N)c5ccccc54)cc3)cc2)c2ccccc12 | 0.44 |
| 6.54 | Nc1cc[n+](Cc2cccc(-c3cccc(C[n+]4ccc(N)c5ccccc54)c3)c2)c2ccccc12 | 0.55 |
